Experiments:
[1] = Oral bioavailability in rat at 3.2 mg/kg; assay type: ADME, organism-based; conditions: in vivo
[2] = Half life in rat at 3 mg/kg, iv; assay type: ADME, organism-based; design: dose 3 mg/kg, route intravenous; conditions: in vivo
[3] = Cmax in chimeric mouse transplanted with rat hepatocytes at 3 mg/kg, po; assay type: ADME, organism-based, Hepatocyte; design: dose 3 mg/kg, route oral
Procedure, shortened: (§1)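 Single 3 mg/kg oral dose of compound in 50% PEG400 with equimolar HCl in saline to h-PXB or r-PXB mice (n=3~4). Orbital-vein blood (heparinized) taken over 0–6 hr; plasma stored at -30°C and assayed by LC/MS/MS. Non-compartmental analysis: Cmax from observed values, AUC by trapezoidal rule extrapolated to infinity, CLoral = Dose/AUCpo.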

[4] = Clearance in rat at 3.2 mg/kg, po; assay type: ADME, organism-based; design: dose 3.2 mg/kg, route oral; conditions: in vivo
[5] = Clearance in chimeric mouse transplanted with human hepatocytes at 3 mg/kg, po; assay type: ADME, organism-based, Hepatocyte; design: dose 3 mg/kg, route oral; procedure, shortened: as §1
[6] = Plasma protein binding in rat by equilibrium dialysis method; assay type: ADME, cell-free; conditions: read-out: PPB (converted)
[7] = Drug excretion in feces of chimeric mouse transplanted with human hepatocytes at 3 mg/kg, iv as single dose; assay type: ADME, organism-based, Hepatocyte; design: dose 3 mg/kg, route intravenous; conditions: read-out: Drug excretion
Procedure, shortened: (§2)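 After a 3 mg/kg i.v. dose, pooled urine and feces were collected from metabolic cages over 0–24 hr (n=3). Samples were homogenized in 10 volumes of water, mixed with acetonitrile and analysed by UPLC (UV 254 nm) and LC/MS/MS. Excretion expressed as % of dose.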

[8] = Plasma protein binding in chimeric mouse transplanted with rat hepatocytes by equilibrium dialysis method; assay type: ADME, cell-free, Hepatocyte; conditions: read-out: PPB (converted)
Procedure, shortened: (§3)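 Compound at 1 µg/mL incubated in plasma of h-PXB or r-PXB mice; bound fraction determined by equilibrium dialysis.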

aldehyde oxidase [9] = molecular target: T1, aldehyde oxidase (Homo sapiens, UniProt Q06278); assay: Activity of aldehyde oxidase in hepatocytes isolated from chimeric mouse transplanted with human hepatocytes assessed as enzyme-mediated drug metabolism measured as compound remaining at 10 uM after 2 hrs by LC/MS/MS analysis; assay type: ADME, cell-based, Hepatocyte; conditions: read-out: Stability
T1 sequence (Q06278 whole entry): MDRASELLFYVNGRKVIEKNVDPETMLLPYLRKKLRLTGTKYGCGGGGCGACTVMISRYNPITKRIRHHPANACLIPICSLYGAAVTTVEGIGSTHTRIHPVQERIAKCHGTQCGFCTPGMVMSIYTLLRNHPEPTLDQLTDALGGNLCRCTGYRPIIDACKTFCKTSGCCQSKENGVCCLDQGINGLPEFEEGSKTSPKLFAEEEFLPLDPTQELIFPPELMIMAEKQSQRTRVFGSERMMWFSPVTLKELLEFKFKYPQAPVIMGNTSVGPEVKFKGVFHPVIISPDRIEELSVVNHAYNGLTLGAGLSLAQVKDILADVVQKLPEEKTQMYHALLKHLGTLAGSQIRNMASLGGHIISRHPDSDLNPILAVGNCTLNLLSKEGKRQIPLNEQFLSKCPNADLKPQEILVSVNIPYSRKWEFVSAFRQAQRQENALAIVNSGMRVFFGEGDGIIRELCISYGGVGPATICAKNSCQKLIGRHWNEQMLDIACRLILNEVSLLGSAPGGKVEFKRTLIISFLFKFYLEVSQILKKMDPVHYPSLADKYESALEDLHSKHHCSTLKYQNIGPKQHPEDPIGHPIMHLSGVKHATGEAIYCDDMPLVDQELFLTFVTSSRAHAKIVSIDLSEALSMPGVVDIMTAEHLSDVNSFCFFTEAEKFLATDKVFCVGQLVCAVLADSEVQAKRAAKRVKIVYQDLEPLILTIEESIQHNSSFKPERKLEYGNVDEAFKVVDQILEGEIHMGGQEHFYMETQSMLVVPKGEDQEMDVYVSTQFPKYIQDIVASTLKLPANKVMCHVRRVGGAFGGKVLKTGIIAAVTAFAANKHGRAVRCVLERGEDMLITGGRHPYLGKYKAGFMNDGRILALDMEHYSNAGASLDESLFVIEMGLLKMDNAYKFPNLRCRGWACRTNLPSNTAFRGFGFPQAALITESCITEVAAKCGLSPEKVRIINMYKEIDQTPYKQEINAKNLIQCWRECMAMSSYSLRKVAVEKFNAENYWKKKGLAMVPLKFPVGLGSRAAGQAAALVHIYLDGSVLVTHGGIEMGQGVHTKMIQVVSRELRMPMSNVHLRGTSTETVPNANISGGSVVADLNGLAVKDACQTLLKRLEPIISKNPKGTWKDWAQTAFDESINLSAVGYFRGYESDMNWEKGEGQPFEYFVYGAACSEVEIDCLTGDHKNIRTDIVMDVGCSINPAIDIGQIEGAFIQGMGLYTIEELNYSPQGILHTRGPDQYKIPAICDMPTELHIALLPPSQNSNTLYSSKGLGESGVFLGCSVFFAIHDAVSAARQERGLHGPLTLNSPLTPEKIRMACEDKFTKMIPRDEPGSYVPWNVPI
Procedure, shortened: (§4)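 Fresh hepatocytes from h-PXB mice (mouse cells removed with 66Z rat IgG and anti-rat IgG magnetic beads) or r-PXB mice, 1×10^6 cells/mL in serum-free Krebs-Henseleit buffer. Incubated with 10 μM compound (0.5% acetonitrile) at 37°C under 5% CO₂/95% O₂ with shaking, sampled 0–2 hr. Quenched with acetonitrile, analysed by LC/MS/MS, n=3. CLint derived from first-order depletion rate constant.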

[10] = Drug excretion in urine of chimeric mouse transplanted with human hepatocytes at 3 mg/kg, iv as single dose; assay type: ADME, organism-based, Hepatocyte; design: dose 3 mg/kg, route intravenous; conditions: read-out: Drug excretion; procedure, shortened: as §2
[11] = AUC in chimeric mouse transplanted with rat hepatocytes at 3 mg/kg, po; assay type: ADME, organism-based, Hepatocyte; design: dose 3 mg/kg, route oral; procedure, shortened: as §1
[12] = Intrinsic clearance in hepatocytes isolated from chimeric mouse transplanted with rat hepatocytes assessed as per million cells at 10 uM after 2 hrs by LC/MS/MS analysis; assay type: ADME, cell-based, Hepatocyte; conditions: read-out: CLH; procedure, shortened: as §4
[13] = Plasma protein binding in chimeric mouse transplanted with human hepatocytes by equilibrium dialysis method; assay type: ADME, cell-free, Hepatocyte; conditions: read-out: PPB (converted); procedure, shortened: as §3
aldehyde oxidase [14] = molecular target: T2, aldehyde oxidase (Rattus norvegicus, UniProt Q9Z0U5); assay: Activity of aldehyde oxidase in hepatocytes isolated from chimeric mouse transplanted with rat hepatocytes assessed as enzyme-mediated drug metabolism measured as compound remaining at 10 uM after 2 hrs by LC/MS/MS analysis; assay type: ADME, cell-based, Hepatocyte; conditions: read-out: Stability; procedure, shortened: as §4
T2 sequence (Q9Z0U5 whole entry): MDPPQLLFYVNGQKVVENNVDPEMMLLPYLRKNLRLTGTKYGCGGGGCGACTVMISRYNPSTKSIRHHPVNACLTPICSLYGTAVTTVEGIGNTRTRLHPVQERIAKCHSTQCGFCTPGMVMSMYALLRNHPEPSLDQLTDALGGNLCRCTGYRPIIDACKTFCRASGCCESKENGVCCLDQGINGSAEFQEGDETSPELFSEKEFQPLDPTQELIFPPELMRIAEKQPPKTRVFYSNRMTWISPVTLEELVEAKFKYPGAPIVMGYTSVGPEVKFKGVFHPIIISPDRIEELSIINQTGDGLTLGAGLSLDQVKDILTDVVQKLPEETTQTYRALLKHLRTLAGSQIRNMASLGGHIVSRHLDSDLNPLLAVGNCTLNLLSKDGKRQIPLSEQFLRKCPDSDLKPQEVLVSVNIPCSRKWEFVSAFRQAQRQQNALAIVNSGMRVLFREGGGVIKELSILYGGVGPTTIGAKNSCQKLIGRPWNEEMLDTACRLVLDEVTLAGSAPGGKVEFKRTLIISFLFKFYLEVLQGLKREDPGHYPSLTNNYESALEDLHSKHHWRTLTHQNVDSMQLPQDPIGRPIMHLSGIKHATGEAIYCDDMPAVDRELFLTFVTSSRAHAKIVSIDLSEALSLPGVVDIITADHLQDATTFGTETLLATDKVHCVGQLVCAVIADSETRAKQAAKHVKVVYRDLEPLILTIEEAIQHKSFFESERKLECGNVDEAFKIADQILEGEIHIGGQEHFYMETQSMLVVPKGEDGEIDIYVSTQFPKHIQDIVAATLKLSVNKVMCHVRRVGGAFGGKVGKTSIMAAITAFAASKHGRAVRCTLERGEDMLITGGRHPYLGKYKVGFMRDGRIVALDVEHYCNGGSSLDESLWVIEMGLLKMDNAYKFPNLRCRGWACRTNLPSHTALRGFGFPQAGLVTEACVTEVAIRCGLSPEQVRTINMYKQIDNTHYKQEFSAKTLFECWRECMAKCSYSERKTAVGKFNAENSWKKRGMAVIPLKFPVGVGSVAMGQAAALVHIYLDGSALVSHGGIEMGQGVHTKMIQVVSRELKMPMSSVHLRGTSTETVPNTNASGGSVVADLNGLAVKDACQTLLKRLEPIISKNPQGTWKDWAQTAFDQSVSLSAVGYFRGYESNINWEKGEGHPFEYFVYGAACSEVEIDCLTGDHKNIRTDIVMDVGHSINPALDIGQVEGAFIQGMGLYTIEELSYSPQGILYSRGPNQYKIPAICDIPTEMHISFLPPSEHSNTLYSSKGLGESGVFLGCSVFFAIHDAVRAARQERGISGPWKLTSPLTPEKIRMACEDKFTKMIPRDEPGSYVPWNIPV

[15] = Clearance in chimeric mouse transplanted with rat hepatocytes at 3 mg/kg, po; assay type: ADME, organism-based, Hepatocyte; design: dose 3 mg/kg, route oral; procedure, shortened: as §1
[16] = Intrinsic clearance in hepatocytes isolated from chimeric mouse transplanted with human hepatocytes assessed as per million cells at 10 uM after 2 hrs by LC/MS/MS analysis; assay type: ADME, cell-based, Hepatocyte; conditions: read-out: CLH; procedure, shortened: as §4
[17] = Oral bioavailability in chimeric mouse transplanted with human hepatocytes at 3 mg/kg; assay type: ADME, organism-based, Hepatocyte
[18] = Plasma protein binding in human by equilibrium dialysis method; assay type: ADME, cell-free; conditions: read-out: PPB (converted)

bioavailability [1]: 34.6%
half-life [2]: 24 min
Cmax [3]: 856 ng/mL
CL/F [4]: 29.8 mL/min/kg
CL/F [5]: 234 mL/min/kg
fraction unbound [6]: 0.246
dose excreted [7]: 0.1%
fraction unbound [8]: 0.233
remaining at 2 h, 10 µM (aldehyde oxidase [9]): 27.5%
dose excreted [10]: 0.1%
AUC [11]: 811 ng·h/mL
hepatocyte CLint at 10 µM [12]: 5 µL/min/1e6 cells
fraction unbound [13]: 0.205
remaining at 2 h, 10 µM (aldehyde oxidase [14]): 58.4%
CL/F [15]: 61.6 mL/min/kg
hepatocyte CLint at 10 µM [16]: 10 µL/min/1e6 cells
bioavailability [17]: 29.4%
fraction unbound [18]: 0.228
Structure (SMILES): CC(C)n1nc(-c2cnc(N)nc2-c2ccccc2)ccc1=O

Reference: ChEMBL document CHEMBL3526077, “Prediction of human metabolism of FK3453 by aldehyde oxidase using chimeric mice transplanted with human or rat hepatocytes” (Drug Metab Dispos, 2012)
